Results from ChEMBL document CHEMBL4052618, “Design, synthesis, SAR discussion, in vitro and in vivo evaluation of novel selective EGFR modulator to inhibit L858R/T790M double mutants” (Eur J Med Chem, 2017).

Experiments:
[1] = molecular target: Dual specificity protein kinase CLK1 (Homo sapiens) (UniProt P49759); experiment: Inhibition of CLK1 (unknown origin) at 1 uM relative to control
[2] = molecular target: Casein kinase I isoform alpha (Homo sapiens) (UniProt P48729); experiment: Inhibition of CSNK1A1 (unknown origin) at 1 uM relative to control
[3] = molecular target: Epidermal growth factor receptor (Homo sapiens, UniProt P00533, L858R/T790M); experiment: Inhibition of human recombinant cytoplasmic GST-tagged EGFR T790M/L858R double mutant (668 to 1210 residues) expressed in baculovirus using TK-substrate-biotin preincubated for 15 mins followed by substrate addition measured after 60 mins by FRET-based Z'-Lyte assay
[4] = Half life in Sprague-Dawley rat at 10 mg/kg, po administered via gavage by LC-MS/MS analysis; type: ADME, organism-based; conditions: in vivo
How it was run: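 Male Sprague-Dawley rats (200-240 g) were dosed either by tail vein at 1 mg/kg in 2% DMSO/20% PEG400/78% buffered saline or by oral gavage at 10 mg/kg in 0.5% methylcellulose. Blood was drawn by orbital sinus puncture at 2 min to 24 h into heparin, and plasma was analysed by LC/MS/MS in SRM mode. Parameters came from non-compartmental analysis.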

NCI-H1975 = experiment: In vivo anti tumor activity against human NCI-H1975 cells xenografted in nude C.B-17 SCID mouse model assessed as relative tumor volume at 10 mg/kg, ig for 18 days measured twice a week relative to control; type: functional
How it was run: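 C.B-17 SCID mice received s.c. inoculation of 5 × 10^6 H1975 cells. At 100-150 mm3 they were randomized (n = 9 per group) and dosed intragastrically once daily for 18 days, with PBS as the control. Tumors were measured by caliper twice weekly, with V = length × width²/2. RTV = V/V0, and T/C% = treated mean RTV / control mean RTV × 100.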

[5] = molecular target: Leucine-rich repeat serine/threonine-protein kinase 2 (Homo sapiens) (UniProt Q5S007); experiment: Inhibition of LRRK2 (unknown origin) at 1 uM relative to control
[6] = molecular target: Voltage-gated inwardly rectifying potassium channel KCNH2 (Homo sapiens, UniProt Q12809); experiment: Inhibition of human ERG expressed in HEK293 cells by lonWorks Quattro analysis; type: cell-based
Mus musculus = experiment: Toxicity in nude C.B-17 SCID mouse model xenografted with human NCI-H1975 cells assessed as loss of body weight at 5 to 20 mg/kg, ig for 18 days; type: organism-based; conditions: in vivo, po, 432 h
How it was run: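 H1975 xenografts were set up by subcutaneous inoculation of 5 × 10^6 cells into C.B-17 SCID mice. At a mean tumor volume of 100-150 mm3, mice were randomized into groups of n = 9. They were dosed intragastrically once daily for 18 days at 5, 10 or 20 mg/kg, given as 0.1 mL/10 g body weight. The control group received PBS, and tumors were caliper-measured twice weekly.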

[7] = molecular target: Serine/threonine-protein kinase Chk1 (Homo sapiens) (UniProt O14757); experiment: Inhibition of CHEK1 (unknown origin) at 1 uM relative to control
[8] = molecular target: Testis-specific serine/threonine-protein kinase 1 (Homo sapiens) (UniProt Q9BXA7); experiment: Inhibition of STK22D (unknown origin) at 1 uM relative to control
[9] = molecular target: Cyclin-dependent kinase 5/CDK5 activator 1 (Homo sapiens) (UniProt Q00535+Q15078); experiment: Inhibition of CDK5/p35 (unknown origin) at 1 uM relative to control; type: protein-complex assay
[10] = Intrinsic clearance in rat hepatocytes assessed per million cells; type: ADME, cell-based, Hepatocyte
[11] = molecular target: Non-receptor tyrosine-protein kinase TYK2 (Homo sapiens) (UniProt P29597); experiment: Inhibition of TYK2 (unknown origin) at 1 uM relative to control
[12] = molecular target: Insulin receptor-related protein (Homo sapiens) (UniProt P14616); experiment: Inhibition of INSRR (unknown origin) at 1 uM relative to control
[13] = molecular target: ALK tyrosine kinase receptor (Homo sapiens) (UniProt Q9UM73); experiment: Inhibition of ALK (unknown origin) at 1 uM relative to control
[14] = AUC (0 to infinity) in Sprague-Dawley rat at 10 mg/kg, po administered via gavage by LC-MS/MS analysis; type: ADME, organism-based; design: dose 10 mg/kg, route oral, time infinity; conditions: in vivo
[15] = molecular target: Rho-associated protein kinase 2 (Homo sapiens) (UniProt O75116); experiment: Inhibition of ROCK2 (unknown origin) at 1 uM relative to control
[16] = molecular target: Ribosomal protein S6 kinase beta-1 (Homo sapiens) (UniProt P23443); experiment: Inhibition of RPS6KB1 (unknown origin) at 1 uM relative to control
[17] = Tmax in Sprague-Dawley rat at 10 mg/kg, po administered via gavage by LC-MS/MS analysis; type: ADME, organism-based; conditions: in vivo
How it was run: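 Male Sprague-Dawley rats (200-240 g) received 1 mg/kg by tail-vein injection in 2% DMSO, 20% PEG400 and 78% buffered saline, or 10 mg/kg by oral gavage in 0.5% methylcellulose. Orbital sinus blood was drawn into heparinized tubes at 2, 5, 15 and 30 min and at 1, 2, 4, 8, 12 and 24 h, then centrifuged. Plasma was measured by LC/MS/MS in SRM mode, with non-compartmental analysis.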

[18] = molecular target: Proto-oncogene tyrosine-protein kinase ROS (Homo sapiens) (UniProt P08922); experiment: Inhibition of ROS1 (unknown origin) at 1 uM relative to control
[19] = molecular target: Epidermal growth factor receptor (Homo sapiens, UniProt P00533); experiment: Inhibition of human recombinant cytoplasmic GST-tagged EGFR (668 to 1210 residues) expressed in baculovirus using TK-substrate-biotin preincubated for 15 mins followed by substrate addition measured after 60 mins by FRET-based Z'-Lyte assay; conditions: read-out: IC50
A-431 = experiment: Antiproliferative activity against human A431 cells harboring wild-type EGFR; type: functional, cell-based
[20] = Half life in mouse liver microsomes; type: ADME, microsome
[21] = molecular target: Fibroblast growth factor receptor 1 (Homo sapiens) (UniProt P11362); experiment: Inhibition of FGFR1 (unknown origin) at 1 uM relative to control
[22] = molecular target: MAP kinase-interacting serine/threonine-protein kinase 2 (Homo sapiens) (UniProt Q9HBH9); experiment: Inhibition of MKNK2 (unknown origin) at 1 uM relative to control
[23] = molecular target: BDNF/NT-3 growth factors receptor (Homo sapiens) (UniProt Q16620); experiment: Inhibition of NTRK2 (unknown origin) at 1 uM relative to control
[24] = molecular target: Tyrosine-protein kinase SYK (Homo sapiens) (UniProt P43405); experiment: Inhibition of SYK (unknown origin) at 1 uM relative to control
[25] = AUC (0 to 24 hrs) in Sprague-Dawley rat at 10 mg/kg, po administered via gavage by LC-MS/MS analysis; type: ADME, organism-based; design: time < 24 hr, dose 10 mg/kg, route oral; conditions: in vivo
[26] = molecular target: Serine/threonine-protein kinase Sgk1 (Homo sapiens) (UniProt O00141); experiment: Inhibition of SGK (unknown origin) at 1 uM relative to control
[27] = Half life in human hepatocytes; type: ADME, cell-based, Hepatocyte
[28] = molecular target: RAC-beta serine/threonine-protein kinase (Homo sapiens) (UniProt P31751); experiment: Inhibition of AKT2 (unknown origin) at 1 uM relative to control

Sequence of Ribosomal protein S6 kinase beta-1 (Homo sapiens) (P23443 whole entry, looked up): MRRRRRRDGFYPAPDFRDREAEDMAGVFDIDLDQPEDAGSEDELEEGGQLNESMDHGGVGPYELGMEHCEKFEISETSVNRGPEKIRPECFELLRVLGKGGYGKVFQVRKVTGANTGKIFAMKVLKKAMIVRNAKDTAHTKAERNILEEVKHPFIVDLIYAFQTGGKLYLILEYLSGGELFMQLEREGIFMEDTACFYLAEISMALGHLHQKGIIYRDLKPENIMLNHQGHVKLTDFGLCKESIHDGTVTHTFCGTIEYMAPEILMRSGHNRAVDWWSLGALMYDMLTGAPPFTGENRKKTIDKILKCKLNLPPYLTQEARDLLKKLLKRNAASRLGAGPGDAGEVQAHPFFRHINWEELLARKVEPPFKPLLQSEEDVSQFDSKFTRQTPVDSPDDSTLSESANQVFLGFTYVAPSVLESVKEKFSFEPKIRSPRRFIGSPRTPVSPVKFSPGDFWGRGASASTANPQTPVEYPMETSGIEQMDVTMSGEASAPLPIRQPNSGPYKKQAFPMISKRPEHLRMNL
Sequence of Rho-associated protein kinase 2 (Homo sapiens) (O75116 whole entry, looked up): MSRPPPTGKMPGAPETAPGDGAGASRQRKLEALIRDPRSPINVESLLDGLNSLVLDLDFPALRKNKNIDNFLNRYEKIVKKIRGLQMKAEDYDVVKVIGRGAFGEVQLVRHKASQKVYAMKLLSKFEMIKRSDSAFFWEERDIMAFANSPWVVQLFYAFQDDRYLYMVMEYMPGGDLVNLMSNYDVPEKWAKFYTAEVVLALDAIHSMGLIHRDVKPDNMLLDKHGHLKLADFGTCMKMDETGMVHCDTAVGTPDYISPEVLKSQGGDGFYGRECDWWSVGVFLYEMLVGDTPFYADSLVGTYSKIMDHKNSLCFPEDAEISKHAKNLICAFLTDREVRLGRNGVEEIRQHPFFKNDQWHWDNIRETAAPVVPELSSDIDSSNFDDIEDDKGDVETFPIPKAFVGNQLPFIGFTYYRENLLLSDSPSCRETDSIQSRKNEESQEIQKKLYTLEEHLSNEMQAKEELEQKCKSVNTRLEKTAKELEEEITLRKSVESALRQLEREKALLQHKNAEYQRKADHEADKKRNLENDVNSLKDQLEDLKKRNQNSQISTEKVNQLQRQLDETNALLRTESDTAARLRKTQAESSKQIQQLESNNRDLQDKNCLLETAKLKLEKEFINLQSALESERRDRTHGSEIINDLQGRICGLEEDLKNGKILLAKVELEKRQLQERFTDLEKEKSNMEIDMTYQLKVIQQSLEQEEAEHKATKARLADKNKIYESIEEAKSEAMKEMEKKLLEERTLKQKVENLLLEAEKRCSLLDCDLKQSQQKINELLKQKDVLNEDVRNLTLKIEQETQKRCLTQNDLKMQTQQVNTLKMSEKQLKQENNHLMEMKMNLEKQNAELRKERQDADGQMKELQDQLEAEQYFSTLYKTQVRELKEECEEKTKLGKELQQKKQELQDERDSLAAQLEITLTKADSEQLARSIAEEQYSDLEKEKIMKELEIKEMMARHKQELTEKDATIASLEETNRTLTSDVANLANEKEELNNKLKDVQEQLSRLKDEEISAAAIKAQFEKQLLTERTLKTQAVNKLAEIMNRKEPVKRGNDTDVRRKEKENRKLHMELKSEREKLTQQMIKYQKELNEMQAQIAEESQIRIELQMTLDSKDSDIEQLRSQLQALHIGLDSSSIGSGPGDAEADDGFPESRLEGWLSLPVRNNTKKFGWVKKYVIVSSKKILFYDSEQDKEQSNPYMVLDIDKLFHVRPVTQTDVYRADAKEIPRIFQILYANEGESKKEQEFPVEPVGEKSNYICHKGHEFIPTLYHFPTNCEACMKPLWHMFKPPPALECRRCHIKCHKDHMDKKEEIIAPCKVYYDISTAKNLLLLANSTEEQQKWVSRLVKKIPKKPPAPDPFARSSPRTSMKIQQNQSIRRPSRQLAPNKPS
Sequence of Proto-oncogene tyrosine-protein kinase ROS (Homo sapiens) (P08922 whole entry, the tested form may be a part): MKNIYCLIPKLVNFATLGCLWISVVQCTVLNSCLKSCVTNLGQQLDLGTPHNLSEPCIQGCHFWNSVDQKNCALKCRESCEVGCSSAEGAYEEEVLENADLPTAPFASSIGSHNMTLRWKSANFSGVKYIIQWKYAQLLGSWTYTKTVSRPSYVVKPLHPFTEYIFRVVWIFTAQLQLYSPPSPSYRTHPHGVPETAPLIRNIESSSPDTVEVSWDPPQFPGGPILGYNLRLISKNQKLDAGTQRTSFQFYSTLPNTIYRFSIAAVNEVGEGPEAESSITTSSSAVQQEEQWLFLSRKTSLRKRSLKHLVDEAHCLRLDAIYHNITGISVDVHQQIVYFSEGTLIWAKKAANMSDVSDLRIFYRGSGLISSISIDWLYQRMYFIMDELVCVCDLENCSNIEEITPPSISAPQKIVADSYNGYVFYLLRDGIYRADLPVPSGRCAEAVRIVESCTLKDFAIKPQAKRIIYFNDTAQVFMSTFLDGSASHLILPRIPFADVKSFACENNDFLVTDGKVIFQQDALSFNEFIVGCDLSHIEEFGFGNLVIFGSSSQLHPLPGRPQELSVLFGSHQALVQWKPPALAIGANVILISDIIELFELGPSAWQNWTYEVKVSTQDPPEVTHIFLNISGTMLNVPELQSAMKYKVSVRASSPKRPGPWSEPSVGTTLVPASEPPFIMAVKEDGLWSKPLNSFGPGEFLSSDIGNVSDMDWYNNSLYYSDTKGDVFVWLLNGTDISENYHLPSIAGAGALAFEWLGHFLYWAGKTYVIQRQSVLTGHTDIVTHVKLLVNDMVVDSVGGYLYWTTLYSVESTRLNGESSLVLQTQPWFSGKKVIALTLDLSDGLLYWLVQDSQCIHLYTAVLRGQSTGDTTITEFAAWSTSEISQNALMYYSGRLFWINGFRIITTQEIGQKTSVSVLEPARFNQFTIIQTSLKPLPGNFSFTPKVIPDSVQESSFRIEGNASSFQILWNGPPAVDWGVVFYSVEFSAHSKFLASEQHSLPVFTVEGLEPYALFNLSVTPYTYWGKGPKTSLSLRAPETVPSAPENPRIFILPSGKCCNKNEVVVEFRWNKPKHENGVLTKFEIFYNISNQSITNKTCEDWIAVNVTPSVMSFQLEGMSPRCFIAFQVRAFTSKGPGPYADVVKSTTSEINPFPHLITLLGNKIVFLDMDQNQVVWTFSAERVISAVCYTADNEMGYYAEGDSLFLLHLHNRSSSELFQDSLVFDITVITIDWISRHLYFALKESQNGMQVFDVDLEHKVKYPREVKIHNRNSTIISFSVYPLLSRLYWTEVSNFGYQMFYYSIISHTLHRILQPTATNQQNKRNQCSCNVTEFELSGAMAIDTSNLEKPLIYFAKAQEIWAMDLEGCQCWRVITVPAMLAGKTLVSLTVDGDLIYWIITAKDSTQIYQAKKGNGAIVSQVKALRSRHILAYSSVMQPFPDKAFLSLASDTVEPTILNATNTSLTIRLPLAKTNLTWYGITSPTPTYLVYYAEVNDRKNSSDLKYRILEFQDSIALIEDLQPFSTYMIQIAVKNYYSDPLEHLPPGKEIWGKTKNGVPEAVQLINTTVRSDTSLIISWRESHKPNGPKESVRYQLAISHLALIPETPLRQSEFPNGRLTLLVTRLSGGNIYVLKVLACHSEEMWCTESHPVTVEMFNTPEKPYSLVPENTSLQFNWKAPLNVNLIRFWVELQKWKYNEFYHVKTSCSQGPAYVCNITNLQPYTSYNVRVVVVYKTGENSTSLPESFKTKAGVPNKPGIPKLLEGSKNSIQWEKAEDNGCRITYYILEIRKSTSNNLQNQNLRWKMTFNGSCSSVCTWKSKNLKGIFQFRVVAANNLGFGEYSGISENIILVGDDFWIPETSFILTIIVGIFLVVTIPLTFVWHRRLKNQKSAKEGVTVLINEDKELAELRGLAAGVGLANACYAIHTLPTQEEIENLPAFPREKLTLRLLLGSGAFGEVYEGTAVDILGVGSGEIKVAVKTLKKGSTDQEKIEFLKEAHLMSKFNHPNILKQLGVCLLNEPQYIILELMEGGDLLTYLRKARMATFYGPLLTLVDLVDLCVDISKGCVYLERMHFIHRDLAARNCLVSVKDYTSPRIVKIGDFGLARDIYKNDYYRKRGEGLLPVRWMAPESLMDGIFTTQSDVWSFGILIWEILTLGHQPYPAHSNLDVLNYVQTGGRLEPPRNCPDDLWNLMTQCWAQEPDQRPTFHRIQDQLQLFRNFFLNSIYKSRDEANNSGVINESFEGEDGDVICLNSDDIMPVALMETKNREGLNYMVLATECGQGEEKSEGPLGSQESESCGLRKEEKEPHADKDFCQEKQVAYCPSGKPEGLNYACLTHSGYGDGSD
Sequence of Serine/threonine-protein kinase Chk1 (Homo sapiens) (O14757 whole entry): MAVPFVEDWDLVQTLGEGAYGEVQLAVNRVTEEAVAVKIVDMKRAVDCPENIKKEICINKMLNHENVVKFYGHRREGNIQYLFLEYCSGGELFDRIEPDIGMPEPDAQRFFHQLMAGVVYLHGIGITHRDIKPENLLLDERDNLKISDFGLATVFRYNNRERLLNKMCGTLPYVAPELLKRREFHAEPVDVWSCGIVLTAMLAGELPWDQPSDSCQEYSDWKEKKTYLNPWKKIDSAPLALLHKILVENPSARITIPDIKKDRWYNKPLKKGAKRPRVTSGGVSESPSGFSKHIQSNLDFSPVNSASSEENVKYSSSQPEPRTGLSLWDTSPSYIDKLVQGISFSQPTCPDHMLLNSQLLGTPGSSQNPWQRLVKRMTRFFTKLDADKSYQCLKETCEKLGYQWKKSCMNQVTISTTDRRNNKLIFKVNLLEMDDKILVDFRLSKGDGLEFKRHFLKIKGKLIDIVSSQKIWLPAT
Sequence of Casein kinase I isoform alpha (Homo sapiens) (P48729 2-337 limits assumed): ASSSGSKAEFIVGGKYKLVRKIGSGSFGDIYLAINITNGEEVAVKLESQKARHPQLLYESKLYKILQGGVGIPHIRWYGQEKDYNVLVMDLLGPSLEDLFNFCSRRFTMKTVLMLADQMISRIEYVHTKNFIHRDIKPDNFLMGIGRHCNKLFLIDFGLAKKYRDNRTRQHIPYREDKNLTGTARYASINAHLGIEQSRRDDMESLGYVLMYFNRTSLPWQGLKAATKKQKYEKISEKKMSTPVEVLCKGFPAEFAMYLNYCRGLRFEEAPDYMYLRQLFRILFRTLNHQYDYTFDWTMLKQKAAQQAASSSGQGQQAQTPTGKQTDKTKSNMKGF

For `C=CC(=O)Nc1cc(Nc2nccc(-c3cn4c5c(cccc35)CCC4)n2)c(OC)cc1N(C)CCN(C)C`, the inhibition [1] was 20%, the inhibition [2] was -4% and the IC50 [3] was 0.0026 to 0.0029 µM. It also gave a half-life [4] of 4.1 h, a T/C (NCI-H1975) of 25.7% and an inhibition [5] of 90%. The IC50 [6] was 8.46 µM, the Activity (Mus musculus) was “Non-Toxic” and the inhibition [7] was -6%. For the same compound, the inhibition [8] was 72%, the inhibition [9] was 1% and the CLH [10] was 21 µL/min/10^6 cells. It also gave an inhibition [11] of 14%, an inhibition [12] of 39% and an inhibition [13] of 84%. For the same compound, the AUC(0-inf) [14] was 1.02 µg·h/mL, the inhibition [15] was 0% and the inhibition [16] was -10%. The Tmax [17] was 3.3 h, the inhibition [18] was 94% and the IC50 [19] was 0.0216 µM. For the same compound, the IC50 (A-431) was 0.87 µM, the half-life [20] was 0.198 h and the inhibition [21] was 7%. It also gave an inhibition [22] of 117%, an inhibition [23] of -1% and an inhibition [24] of 4%. For the same compound, the AUC(0-t) at 24 h [25] was 0.995 µg·h/mL, the inhibition [26] was 10% and the half-life [27] was 2.31 h. The inhibition [28] was 1%.
